Source: ChEMBL document CHEMBL2417429, “Direct and nitroxyl (HNO)-mediated reactions of acyloxy nitroso compounds with the thiol-containing proteins glyceraldehyde 3-phosphate dehydrogenase and alkyl hydroperoxide reductase subunit C” (J Med Chem, 2013)
Counter-ions that a name gives are not always drawn. Active and inactive are the calls of the source. No cut-off for these calls is given here.

Legend:
[1] = biological target: Glyceraldehyde-3-phosphate dehydrogenase (Oryctolagus cuniculus) (UniProt P46406); test: Binding affinity to rabbit muscle GAPDH tryptic peptide I143 to K159 assessed as formation of disulfide bond by LC-MS analysis
Method in brief: (§1)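 GAPDH from rabbit muscle, untreated or donor-treated, digested with trypsin (monomer:trypsin 20:1 w/w) in 50 mM Tris-HCl, 37 °C, 12−16 h; quenched by freezing. 10 μM digest in 1:1 2% formic acid/methanol run by LC-MS on a high-resolution Orbitrap in positive ion mode; tryptic peptides identified by m/z.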

[2] = Binding affinity to alkyl hydroperoxide reductase subunit C C165S mutant (unknown origin) assessed as formation of sulfinic acid of Cys46 of peptide D41 to G51 by LC-MS analysis
Method in brief: (§2)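 AhpC C165S pre-reduced with DTT 30 min, desalted on spin column, concentration by A280 (ε 23400 M−1 cm−1). Protein (50 μM) treated with HNO donor (1, 5, 10, 50 equiv) in 0.1 M Tris pH 7.6, room temperature, 60 min; desalted into 25 mM ammonium bicarbonate pH 7.75. Asp-N digest (20:1 w/w, 37 °C, 12−16 h). LC-MS of D41−G51 peptide on high-resolution Orbitrap, positive ion mode.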

[3] = biological target: Glyceraldehyde-3-phosphate dehydrogenase (Oryctolagus cuniculus) (UniProt P46406); test: Binding affinity to rabbit muscle GAPDH peptide V232 to R245 assessed as formation of sulfinic acid of Cys244 by LC-MS analysis; method in brief: as §1
[4] = biological target: Glyceraldehyde-3-phosphate dehydrogenase (Oryctolagus cuniculus, UniProt P46406); test: (§3) Inhibition of rabbit muscle GAPDH assessed as residual enzyme activity after 60 mins by spectrophotometry
Method in brief: (§4)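 Rabbit muscle GAPDH incubated with donor (0.1, 0.5, 1, 5, 10, 100 μM) in 0.1 M sodium phosphate pH 7.4, 25 °C, 60 min. NAD+ and glyceraldehyde-3-phosphate then added in a sealed cuvette; NADH formation followed at 340 nm every minute for 30 min. Runs typically in triplicate, mean ± SE; IC50 from sigmoidal fit of percent-of-control activity.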

[5] = biological target: Glyceraldehyde-3-phosphate dehydrogenase (Oryctolagus cuniculus) (UniProt P46406); test: as §3; method in brief: as §4
[6] = biological target: Glyceraldehyde-3-phosphate dehydrogenase (Oryctolagus cuniculus) (UniProt P46406); test: Residual activity of rabbit muscle GAPDH at 1 uM after 60 mins by spectrophotometry
[7] = Binding affinity to alkyl hydroperoxide reductase subunit C C165S mutant (unknown origin) assessed as unreacted thiol in peptide D41 to G51 by LC-MS analysis; method in brief: as §2
[8] = biological target: Glyceraldehyde-3-phosphate dehydrogenase (Oryctolagus cuniculus) (UniProt P46406); test: Reversible inhibition of rabbit muscle GAPDH assessed as residual enzyme activity at 1 uM after 60 mins followed by incubation with DTT by spectrophotometry relative to control
Method in brief: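 GAPDH (rabbit muscle) exposed to inhibitor for 60 min in 0.1 M phosphate pH 7.4 at 25 °C, then incubated with DTT (100 mM) for 60 min. Residual activity measured by NADH build-up at 340 nm after adding NAD+ and glyceraldehyde-3-phosphate, read each minute over 30 min; expressed as percent of control.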

[9] = biological target: Glyceraldehyde-3-phosphate dehydrogenase (Oryctolagus cuniculus) (UniProt P46406); test: Binding affinity to rabbit muscle GAPDH assessed as structural modifications at 5 mM after 60 mins by SDS-PAGE
[10] = Binding affinity to alkyl hydroperoxide reductase subunit C C165S mutant peptide D41 to G51 (unknown origin) assessed as sulfinic acid or sulfinamide modification by MALDI-TOF MS
Method in brief: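 Pre-reduced, desalted AhpC C165S (50 μM) incubated with HNO donor (1, 5, 10, 50 equiv) in 0.1 M Tris pH 7.6, 60 min at room temperature. Buffer exchanged into ammonium bicarbonate, then Asp-N digest (20:1 w/w, 37 °C, 12−16 h). Digest mixed 1:1 with dihydroxybenzoic acid matrix; D41−G51 peptide mass read by MALDI-TOF.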

[11] = biological target: Glyceraldehyde-3-phosphate dehydrogenase (Oryctolagus cuniculus) (UniProt P46406); test: Binding affinity to rabbit muscle GAPDH assessed as structural modifications of Cys149, Cys153 and Cys244 at 5 mM after 60 mins by MALDI-TOF MS
[12] = Binding affinity to alkyl hydroperoxide reductase subunit C C165S mutant (unknown origin) assessed as presence of S-nitrosated D41 to G51 peptide by LC-MS analysis; method in brief: as §2
[13] = biological target: Glyceraldehyde-3-phosphate dehydrogenase (Oryctolagus cuniculus) (UniProt P46406); test: Binding affinity to rabbit muscle GAPDH peptide V232 to R245 assessed as formation of S-nitrosated peptide by LC-MS analysis
[14] = Binding affinity to alkyl hydroperoxide reductase subunit C C165S mutant (unknown origin) assessed as formation of sulfinic acid by LC-MS analysis
Method in brief: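 AhpC C165S reduced with DTT, desalted by spin column, quantified at 280 nm; 50 μM protein incubated with compound (1, 5, 10, 50 equiv) in 0.1 M Tris pH 7.6, room temperature, 60 min; desalted into 25 mM ammonium bicarbonate, Asp-N digest (20:1 w/w, 37 °C, 12–16 h); Orbitrap LC-MS, 55 min gradient, positive ion.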

[15] = biological target: Glyceraldehyde-3-phosphate dehydrogenase (Oryctolagus cuniculus) (UniProt P46406); test: Binding affinity to rabbit muscle GAPDH peptide V232 to R245 assessed as formation of sulfinic acid and N-phenylsulfinamide by LC-MS analysis
[16] = biological target: Glyceraldehyde-3-phosphate dehydrogenase (Oryctolagus cuniculus) (UniProt P46406); test: Binding affinity to rabbit muscle GAPDH peptide V232 to R245 assessed as formation of mixture of sulfinamide and sulfinic acid by LC-MS analysis; method in brief: as §1
[17] = Binding affinity to alkyl hydroperoxide reductase subunit C C165S mutant (unknown origin) assessed as formation of mixture of sulfinamide and sulfinic acid at Cys46 by LC-MS analysis; method in brief: as §2
[18] = Binding affinity to alkyl hydroperoxide reductase subunit C C165S mutant (unknown origin) assessed as structural modifications by SDS-PAGE
[19] = Half life of the compound in neutral buffer at 1 mM by stopped-flow UV-Vis spectrophotometry; assay type: physicochemical; conditions: 1000 µM
[20] = Chemical stability of the compound in neutral buffer assessed as rate constant at 1 mM by stopped-flow UV-Vis spectrophotometry; assay type: physicochemical; conditions: 1000 µM
[21] = Binding affinity to alkyl hydroperoxide reductase subunit C C165S mutant (unknown origin) assessed as formation of sulfinamide and sulfinic acid by LC-MS analysis; method in brief: as §2

Sequence of Glyceraldehyde-3-phosphate dehydrogenase (Oryctolagus cuniculus) (P46406 whole entry, looked up): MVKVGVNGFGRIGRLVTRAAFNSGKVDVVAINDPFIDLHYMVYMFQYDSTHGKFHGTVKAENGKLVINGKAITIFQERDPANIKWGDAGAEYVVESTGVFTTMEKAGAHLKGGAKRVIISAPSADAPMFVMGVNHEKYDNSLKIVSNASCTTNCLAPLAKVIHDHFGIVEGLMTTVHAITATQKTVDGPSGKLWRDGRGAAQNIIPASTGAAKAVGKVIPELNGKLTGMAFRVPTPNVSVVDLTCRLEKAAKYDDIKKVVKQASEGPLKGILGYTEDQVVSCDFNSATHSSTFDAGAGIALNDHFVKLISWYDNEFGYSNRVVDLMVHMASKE
Sequence of Glyceraldehyde-3-phosphate dehydrogenase (P46406 whole entry): as the sequence (P46406 whole entry, looked up) above

SMILES	Activity [1]	IC50 [4] [nM]	inhibition [5]	residual activity [6] [%]	Activity [7]	Activity [9]	Activity [10]	Activity [11]	also measured
CC(C)(C)C(=O)OC1(N=O)CCCCC1	Active	150	Dose-dependent effect	76	inactive	inactive	Active	Active	Activity [2]: Active; Activity [3]: Active; Activity [8]: 88%
CCN(CC)N(O)N=O									Activity [12]: Active; Activity [13]: Active
N[C@@H](CCC(=O)N[C@@H](CSN=O)C(=O)NCC(=O)O)C(=O)O									Activity [12]: Active
O=Nc1ccccc1	Active								Activity [14]: Active; Activity [15]: Active
O=S(=O)(NO)c1ccccc1Br	Active								Activity [16]: Active; Activity [17]: Active
CC(=O)OC1(N=O)CCCCC1 [1-NITROSOCYCLOHEXYL ACETATE]	Active	200	Dose-dependent effect	5	inactive	inactive	Active	Active	Activity [2]: Active; Activity [3]: Active; Activity [18]: Active; Activity [8]: 12%
O=NC1(OC(=O)C(F)(F)F)CCCCC1 [1-NITROSOCYCLOHEXYL TRIFLUOROACETATE]		670		42	inactive		Active		t1/2 [19]: 0.121 s; K [20]: 5.74 s⁻¹; Activity [17]: Active
[O-][N+]([O-])=NO [ANGELI'S SALT]	Active	400	Dose-dependent effect		inactive	inactive	Active	Active	Activity [16]: Active; Activity [21]: Active
